Reference: ChEMBL document CHEMBL3227952, “Potential organ- or tumor-imaging agents. 18. Radioiodinated diamines and bisquaternaries” (J Med Chem, 1979)

Experiments:
Conditions in all cases: in vivo
Adrenal [1] = assay: Drug uptake in Sprague-Dawley rat adrenal at 11.7 to 12.3 uCi, iv after 0.5 hrs by liquid scintillation counting; type: ADME, organism-based, Adrenal gland
Outline: (§1)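 Adult male Sprague-Dawley rats, 200–420 g, fed ad libitum. They got ¹²⁵I-labelled agent in saline (9.0–9.5 µCi/mg), 0.1 mL, by tail vein under ether. Five rats per time point were exsanguinated under ether. Organs were excised, rinsed, blotted and weighed. Duplicate samples were counted in a well-scintillation gamma counter (87% efficiency). Results are % administered dose/g, mean ± SEM.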

[2] = Drug uptake in Sprague-Dawley rat bone marrow at 11.7 to 12.3 uCi, iv after 0.5 hrs by liquid scintillation counting; type: ADME, organism-based; outline: as §1
Brain [3] = assay: Drug uptake in Sprague-Dawley rat brain at 11.7 to 12.3 uCi, iv after 0.5 hrs by liquid scintillation counting; type: ADME, organism-based; outline: as §1
[4] = Drug uptake in Sprague-Dawley rat diaphragm at 11.7 to 12.3 uCi, iv after 0.5 hrs by liquid scintillation counting; type: ADME, organism-based; outline: as §1
Duodenum [5] = assay: Drug uptake in Sprague-Dawley rat duodenum at 11.7 to 12.3 uCi, iv after 0.5 hrs by liquid scintillation counting; type: ADME, organism-based; outline: as §1
[6] = Drug uptake in Sprague-Dawley rat auricle at 11.7 to 12.3 uCi, iv after 0.5 hrs by liquid scintillation counting; type: ADME, organism-based; outline: as §1
[7] = Drug uptake in Sprague-Dawley rat ventricle at 11.7 to 12.3 uCi, iv after 0.5 hrs by liquid scintillation counting; type: ADME, organism-based, Cardiac ventricle
Outline: (§2)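 ¹²⁵I-labelled bisquaternary dissolved in saline (26 mg/2.0 mL), 9.0–9.5 μCi/mg, given in 0.1 mL via tail vein under ether to adult male Sprague-Dawley rats (200–420 g). Rats were killed by exsanguination under ether at 0.5 or 2 h. Organs were excised, rinsed, blotted and weighed, and duplicate samples were gamma-counted in a well-scintillation counter (87% efficiency). Results are % administered dose/g, mean ± SEM, five rats.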

[8] = Drug uptake in Sprague-Dawley rat intervertebral disk at 11.7 to 12.3 uCi, iv after 0.5 hrs by liquid scintillation counting; type: ADME, organism-based; outline: as §1
Kidney [9] = assay: Drug uptake in Sprague-Dawley rat kidney at 11.7 to 12.3 uCi, iv after 0.5 hrs by liquid scintillation counting; type: ADME, organism-based; outline: as §1
Liver [10] = assay: Drug uptake in Sprague-Dawley rat liver at 11.7 to 12.3 uCi, iv after 0.5 hrs by liquid scintillation counting; type: ADME, organism-based; outline: as §1
Lung [11] = assay: Drug uptake in Sprague-Dawley rat lung at 11.7 to 12.3 uCi, iv after 0.5 hrs by liquid scintillation counting; type: ADME, organism-based; outline: as §1
[12] = Drug uptake in Sprague-Dawley rat meninges at 11.7 to 12.3 uCi, iv after 0.5 hrs by liquid scintillation counting; type: ADME, organism-based; outline: as §1
Pituitary gland [13] = assay: Drug uptake in Sprague-Dawley rat pituitary at 11.7 to 12.3 uCi, iv after 0.5 hrs by liquid scintillation counting; type: ADME, organism-based; outline: as §1
Pancreas [14] = assay: Drug uptake in Sprague-Dawley rat pancreas at 11.7 to 12.3 uCi, iv after 0.5 hrs by liquid scintillation counting; type: ADME, organism-based; outline: as §1
Spleen [15] = assay: Drug uptake in Sprague-Dawley rat spleen at 11.7 to 12.3 uCi, iv after 0.5 hrs by liquid scintillation counting; type: ADME, organism-based; outline: as §2
Testes [16] = assay: Drug uptake in Sprague-Dawley rat testes at 11.7 to 12.3 uCi, iv after 0.5 hrs by liquid scintillation counting; type: ADME, organism-based, Testis; outline: as §2
Thyroid gland [17] = assay: Drug uptake in Sprague-Dawley rat thyroid at 11.7 to 12.3 uCi, iv after 0.5 hrs by liquid scintillation counting; type: ADME, organism-based; outline: as §2
[18] = Drug uptake in Sprague-Dawley rat trachea at 11.7 to 12.3 uCi, iv after 0.5 hrs by liquid scintillation counting; type: ADME, organism-based; outline: as §2
Blood [19] = assay: Drug uptake in Sprague-Dawley rat blood at 11.7 to 12.3 uCi, iv after 0.5 hrs by liquid scintillation counting; type: ADME, organism-based; outline: as §1
Adrenal [20] = assay: Drug uptake in Sprague-Dawley rat adrenal at 11.7 to 12.3 uCi, iv after 2 hrs by liquid scintillation counting; type: ADME, organism-based, Adrenal gland; outline: as §1
[21] = Drug uptake in Sprague-Dawley rat bone marrow at 11.7 to 12.3 uCi, iv after 2 hrs by liquid scintillation counting; type: ADME, organism-based; outline: as §1
Brain [22] = assay: Drug uptake in Sprague-Dawley rat brain at 11.7 to 12.3 uCi, iv after 2 hrs by liquid scintillation counting; type: ADME, organism-based; outline: as §1
[23] = Drug uptake in Sprague-Dawley rat diaphragm at 11.7 to 12.3 uCi, iv after 2 hrs by liquid scintillation counting; type: ADME, organism-based; outline: as §1
Duodenum [24] = assay: Drug uptake in Sprague-Dawley rat duodenum at 11.7 to 12.3 uCi, iv after 2 hrs by liquid scintillation counting; type: ADME, organism-based; outline: as §1
[25] = Drug uptake in Sprague-Dawley rat auricle at 11.7 to 12.3 uCi, iv after 2 hrs by liquid scintillation counting; type: ADME, organism-based; outline: as §1
[26] = Drug uptake in Sprague-Dawley rat ventricle at 11.7 to 12.3 uCi, iv after 2 hrs by liquid scintillation counting; type: ADME, organism-based, Cardiac ventricle; outline: as §2
[27] = Drug uptake in Sprague-Dawley rat intervertebral disk at 11.7 to 12.3 uCi, iv after 2 hrs by liquid scintillation counting; type: ADME, organism-based; outline: as §1
Kidney [28] = assay: Drug uptake in Sprague-Dawley rat kidney at 11.7 to 12.3 uCi, iv after 2 hrs by liquid scintillation counting; type: ADME, organism-based; outline: as §1
Liver [29] = assay: Drug uptake in Sprague-Dawley rat liver at 11.7 to 12.3 uCi, iv after 2 hrs by liquid scintillation counting; type: ADME, organism-based; outline: as §1
Lung [30] = assay: Drug uptake in Sprague-Dawley rat lung at 11.7 to 12.3 uCi, iv after 2 hrs by liquid scintillation counting; type: ADME, organism-based; outline: as §1
[31] = Drug uptake in Sprague-Dawley rat meninges at 11.7 to 12.3 uCi, iv after 2 hrs by liquid scintillation counting; type: ADME, organism-based; outline: as §1
Pituitary gland [32] = assay: Drug uptake in Sprague-Dawley rat pituitary at 11.7 to 12.3 uCi, iv after 2 hrs by liquid scintillation counting; type: ADME, organism-based; outline: as §1
Pancreas [33] = assay: Drug uptake in Sprague-Dawley rat pancreas at 11.7 to 12.3 uCi, iv after 2 hrs by liquid scintillation counting; type: ADME, organism-based; outline: as §1
Spleen [34] = assay: Drug uptake in Sprague-Dawley rat spleen at 11.7 to 12.3 uCi, iv after 2 hrs by liquid scintillation counting; type: ADME, organism-based; outline: as §2
Testes [35] = assay: Drug uptake in Sprague-Dawley rat testes at 11.7 to 12.3 uCi, iv after 2 hrs by liquid scintillation counting; type: ADME, organism-based, Testis; outline: as §2
Thyroid gland [36] = assay: Drug uptake in Sprague-Dawley rat thyroid at 11.7 to 12.3 uCi, iv after 2 hrs by liquid scintillation counting; type: ADME, organism-based; outline: as §2
[37] = Drug uptake in Sprague-Dawley rat trachea at 11.7 to 12.3 uCi, iv after 2 hrs by liquid scintillation counting; type: ADME, organism-based; outline: as §2
Blood [38] = assay: Drug uptake in Sprague-Dawley rat blood at 11.7 to 12.3 uCi, iv after 2 hrs by liquid scintillation counting; type: ADME, organism-based; outline: as §1

SMILES: C[N+](C)(C)Cc1ccc(C[N+](C)(C)C)c([125I])c1.[I-].[I-]
- Drug uptake (Adrenal [1]): 0.094 % ID/g
- Drug uptake [2]: 0.132 % ID/g
- Drug uptake (Brain [3]): 0.044 % ID/g
- Drug uptake [4]: 0.08 % ID/g
- Drug uptake (Duodenum [5]): 0.085 % ID/g
- Drug uptake [6]: 0.203 % ID/g
- Drug uptake [7]: 0.121 % ID/g
- Drug uptake [8]: 0.607 % ID/g
- Drug uptake (Kidney [9]): 3.305 % ID/g
- Drug uptake (Liver [10]): 0.129 % ID/g
- Drug uptake (Lung [11]): 0.257 % ID/g
- Drug uptake [12]: 0.467 % ID/g
- Drug uptake (Pituitary gland [13]): 0.118 % ID/g
- Drug uptake (Pancreas [14]): 0.075 % ID/g
- Drug uptake (Spleen [15]): 0.137 % ID/g
- Drug uptake (Testes [16]): 0.076 % ID/g
- Drug uptake (Thyroid gland [17]): 0.095 % ID/g
- Drug uptake [18]: 0.798 % ID/g
- Drug uptake (Blood [19]): 0.277 % ID/g
- Drug uptake (Adrenal [20]): 0.043 % ID/g
- Drug uptake [21]: 0.078 % ID/g
- Drug uptake (Brain [22]): 0.038 % ID/g
- Drug uptake [23]: 0.022 % ID/g
- Drug uptake (Duodenum [24]): 0.033 % ID/g
- Drug uptake [25]: 0.108 % ID/g
- Drug uptake [26]: 0.018 % ID/g
- Drug uptake [27]: 0.087 % ID/g
- Drug uptake (Kidney [28]): 1.834 % ID/g
- Drug uptake (Liver [29]): 0.085 % ID/g
- Drug uptake (Lung [30]): 0.087 % ID/g
- Drug uptake [31]: 0.658 % ID/g
- Drug uptake (Pituitary gland [32]): 0.082 % ID/g
- Drug uptake (Pancreas [33]): 0.03 % ID/g
- Drug uptake (Spleen [34]): 0.094 % ID/g
- Drug uptake (Testes [35]): 0.034 % ID/g
- Drug uptake (Thyroid gland [36]): 0.06 % ID/g
- Drug uptake [37]: 0.089 % ID/g
- Drug uptake (Blood [38]): 0.015 % ID/g
